Laboratory results: PubChem BioAssay AID1735 (Vanderbilt High Throughput Screening Facility, 2009)
Records with an inconclusive call do not appear. Activity calls are given as the source filed them.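 How the source made its calls: active means sigmoid dose curve converging in at least two of three replicates, including loose fits with few points beside the midpoint; inactive means curve converging in fewer than two replicates.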

Test system: HEK293 thallium flux, FluoZin-2 fluorescence, ouabain+bumetanide
Experiment: parental HEK thallium flux modulation, ouabain plus bumetanide, dose response, counter-screen for KCC2 modulator project, HEK cells, counterscreen 2 (AID 1735)
How it was run: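 material = HEK cells | medium = HEPES-buffered HBSS with 0.2 mM ouabain and 2 mM bumetanide | compound dosing = 11-point threefold dilution series, top dose 30 µM | timing = overnight plating, 10–20 s after thallium read | measured by = FluoZin-2 fluorescence | measure = Initial-fluorescence-normalized slope 10–20 s post-thallium, EC50 by variable-slope sigmoid | replication = triplicate, replicates fitted separately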

| SMILES | EC50 |
| --- | --- |
| NC(=S)N=Nc1c(O)n(Cc2ccc(F)cc2)c2ccccc12 | 2.2 µM |
| O=C(NC(=S)Nc1nc(-c2cccc([N+](=O)[O-])c2)cs1)c1cc(Cl)ccc1Cl | 0.689 µM |
| COC(=O)[C@@H](NC(=O)O[C@@H]1C(=O)c2ccc(OC)cc2O[C@H]1c1cccc(C(F)(F)F)c1)C(C)C | 0.612 µM |
| S=C(NCCc1ccccc1)N/N=C/c1cccc(Cl)c1Cl | 14.3 µM (inactive) |
| CC(=O)c1cccc(NC(=S)NC(=O)c2ccc(C)cc2)c1 | 1.58 µM |
| CCOCCCNC(=O)c1ccc(-n2c(=S)[nH]c3ccccc3c2=O)cc1 | 24.2 µM (inactive) |
| CCOc1[nH]n(-c2ccccc2)c(=O)c1C=Nc1ccc(F)cc1F | 2.2 µM |
| Cc1ccc(-c2n[nH]c(=S)n2/N=C/C=C\c2ccccc2[N+](=O)[O-])cc1 | 0.643 µM |
| O=[N+]([O-])c1ccc(-c2cn(-c3ccccc3F)c(=S)[nH]2)cc1 | 0.52 µM |
| COC(=O)c1sccc1NC(=S)OC | 1.58 µM |
| NC(=S)N=Nc1c(O)n(Cc2ccccc2)c2ccccc12 | 0.0883 µM (inactive) |
| Cc1onc(-c2ccccc2Cl)c1C(=O)NC(=S)Nc1ccc(C(C)C)cc1 | 0.246 µM |
| O=C(NC(=S)Nc1ccc2c(c1)OCO2)c1ccc(Cl)cc1 | 0.0585 µM (inactive) |
| Cc1nn(-c2nc3ccccc3[nH]2)c(N)c1-c1ccccc1 | 2.46 µM |
| N=C1SCC(=O)N1c1ncc(Cc2cccc(Cl)c2)s1 | 3.03 µM |
| COc1ccc(N2C(=S)N=C(Nc3cccc(C)c3)C23CCCCC3)cc1 | 2.62 µM |
| COc1ccc(Cn2c(=S)[nH]c3ccccc32)cc1 | 0.397 µM |
| CCOc1ccc2nc(SC3CC(=O)N(c4cccc(OC)c4)C3=O)sc2c1 (stereo not drawn) | 3.2 µM |
